Tests used:
[1] = Concentration required to inhibit the growth of chang liver cells; assay type: functional; details: Homo sapiens
[2] = tested on: L1210; test: Concentration required to inhibit the growth of L1210 cells; assay type: functional, cell-based; details: Mus musculus
[3] = tested on: Mus musculus; test: Incidence of disease(mouse type II collagen arthritis) was scored as the percentage of animals within each experimental group that exhibited joint or limb inflammation on day 30 at intraperitoneal of dose 2 mg/kg; assay type: functional
Procedure, shortened: (§1)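 DBA/1 mice were immunized with bovine type II collagen (modified Courtenay method), with a collagen booster on day 21. Compounds were given ip starting 2 days before the first collagen challenge and every 2 days thereafter. Incidence was the percentage of animals per group with joint or limb inflammation, scored on days 23, 30, 37 and 44.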

[4] = tested on: Mus musculus; test: Incidence of disease(mouse type II collagen arthritis) was scored as the percentage of animals within each experimental group that exhibited joint or limb inflammation on day 30 at intraperitoneal of dose 4 mg/kg; assay type: functional; procedure, shortened: as §1
[5] = tested on: Mus musculus; test: Incidence of disease(mouse type II collagen arthritis) was scored as the percentage of animals within each experimental group that exhibited joint or limb inflammation on day 30 at intraperitoneal of dose 8 mg/kg; assay type: functional; procedure, shortened: as §1
[6] = tested on: Mus musculus; test: Incidence of disease(mouse type II collagen arthritis) was scored as the percentage of animals within each experimental group that exhibited joint or limb inflammation on day 23 at intraperitoneal dose of 2 mg/kg; assay type: functional; procedure, shortened: as §1
[7] = tested on: Mus musculus; test: Incidence of disease(mouse type II collagen arthritis) was scored as the percentage of animals within each experimental group that exhibited joint or limb inflammation on day 23 at intraperitoneal dose of 4 mg/kg; assay type: functional; procedure, shortened: as §1
[8] = tested on: Mus musculus; test: Incidence of disease(mouse type II collagen arthritis) was scored as the percentage of animals within each experimental group that exhibited joint or limb inflammation on day 23 at intraperitoneal dose of 8 mg/kg; assay type: functional; procedure, shortened: as §1
[9] = tested on: Mus musculus; test: Tested for antiinflammatory activity on mouse type II collagen arthritis as Paw swelling* of all animals in each group on day 23 at intraperitoneal dose of 2 mg/kg; assay type: functional
Procedure, shortened: (§2)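 DBA/1 mice immunized with bovine type II collagen (Courtenay method, modified), antigen booster at day 21. Compounds given ip from 2 days before the first collagen challenge, then every 2 days. Hind paw dimensions (mm) measured for both limbs of all animals, expressed as mean ± SD. Eight mice per dose; untreated controls pooled from four experiments (48 animals).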

[10] = tested on: Mus musculus; test: Tested for antiinflammatory activity on mouse type II collagen arthritis as Paw swelling* of all animals in each group on day 37 at intraperitoneal dose of 8 mg/kg; assay type: functional; procedure, shortened: as §2
[11] = tested on: Mus musculus; test: Tested for antiinflammatory activity on mouse type II collagen arthritis as Paw swelling* of all animals in each group on day 44 at intraperitoneal dose of 2 mg/kg; assay type: functional; procedure, shortened: as §2
[12] = tested on: Mus musculus; test: Tested for antiinflammatory activity on mouse type II collagen arthritis as Paw swelling* of all animals in each group on day 44 at intraperitoneal dose of 4 mg/kg; assay type: functional; procedure, shortened: as §2
[13] = tested on: Mus musculus; test: Tested for antiinflammatory activity on mouse type II collagen arthritis as Paw swelling* of all animals in each group on day 23 at intraperitoneal dose of 8 mg/kg; assay type: functional; procedure, shortened: as §2
[14] = tested on: Mus musculus; test: Tested for antiinflammatory activity on mouse type II collagen arthritis as Paw swelling* of all animals in each group on day 23 at intraperitoneal dose of 4 mg/kg; assay type: functional; procedure, shortened: as §2
[15] = tested on: Mus musculus; test: Incidence of disease(mouse type II collagen arthritis) was scored as the percentage of animals within each experimental group that exhibited joint or limb inflammation on day 44 at intraperitoneal of dose 8 mg/kg; assay type: functional; procedure, shortened: as §1
[16] = tested on: Mus musculus; test: Incidence of disease(mouse type II collagen arthritis) was scored as the percentage of animals within each experimental group that exhibited joint or limb inflammation on day 37 at intraperitoneal of dose 2 mg/kg; assay type: functional; procedure, shortened: as §1
[17] = tested on: Mus musculus; test: Incidence of disease(mouse type II collagen arthritis) was scored as the percentage of animals within each experimental group that exhibited joint or limb inflammation on day 37 at intraperitoneal of dose 4 mg/kg; assay type: functional; procedure, shortened: as §1
[18] = tested on: Mus musculus; test: Incidence of disease(mouse type II collagen arthritis) was scored as the percentage of animals within each experimental group that exhibited joint or limb inflammation on day 37 at intraperitoneal of dose 8 mg/kg; assay type: functional; procedure, shortened: as §1
[19] = tested on: Mus musculus; test: Incidence of disease(mouse type II collagen arthritis) was scored as the percentage of animals within each experimental group that exhibited joint or limb inflammation on day 44 at intraperitoneal of dose 2 mg/kg; assay type: functional; procedure, shortened: as §1
[20] = tested on: Mus musculus; test: Incidence of disease(mouse type II collagen arthritis) was scored as the percentage of animals within each experimental group that exhibited joint or limb inflammation on day 44 at intraperitoneal of dose 4 mg/kg; assay type: functional; procedure, shortened: as §1
[21] = tested on: Mus musculus; test: Tested for antiinflammatory activity on mouse type II collagen arthritis as Paw swelling* of all animals in each group on day 30 at intraperitoneal dose of 2 mg/kg; assay type: functional; procedure, shortened: as §2
[22] = tested on: Mus musculus; test: Tested for antiinflammatory activity on mouse type II collagen arthritis as Paw swelling* of all animals in each group on day 30 at intraperitoneal dose of 4 mg/kg; assay type: functional; procedure, shortened: as §2
[23] = tested on: Mus musculus; test: Tested for antiinflammatory activity on mouse type II collagen arthritis as Paw swelling* of all animals in each group on day 30 at intraperitoneal dose of 8 mg/kg; assay type: functional; procedure, shortened: as §2
[24] = tested on: Mus musculus; test: Tested for antiinflammatory activity on mouse type II collagen arthritis as Paw swelling* of all animals in each group on day 37 at intraperitoneal dose of 2 mg/kg; assay type: functional; procedure, shortened: as §2
[25] = tested on: Mus musculus; test: Tested for antiinflammatory activity on mouse type II collagen arthritis as Paw swelling* of all animals in each group on day 37 at intraperitoneal dose of 4 mg/kg; assay type: functional; procedure, shortened: as §2
[26] = tested on: Mus musculus; test: Tested for antiinflammatory activity on mouse type II collagen arthritis as Paw swelling* of all animals in each group on day 44 at intraperitoneal dose of 8 mg/kg; assay type: functional; procedure, shortened: as §2

IC50 [2]: 88 nM
SMILES: Nc1nc(N)c2nc(CCc3ccc(C(=O)NC(CCC(=O)O)C(=O)O)cn3)cnc2n1 (stereo unspecified)
IC50 [1]: 36 nM | Animals [3]: 50% | Animals [4]: 57% | Animals [5]: 38% | Animals [6]: 0% | Animals [7]: 0% | Animals [8]: 0% | Paw swelling [9]: 2.13 mm | Paw swelling [10]: 2.2 mm | Paw swelling [11]: 2.88 mm | Paw swelling [12]: 2.68 mm | Paw swelling [13]: 2.08 mm | Paw swelling [14]: 2.08 mm | Animals [15]: 50% | Animals [16]: 63% | Animals [17]: 71% | Animals [18]: 25% | Animals [19]: 88% | Animals [20]: 100% | Paw swelling [21]: 2.35 mm | Paw swelling [22]: 2.24 mm | Paw swelling [23]: 2.22 mm | Paw swelling [24]: 2.67 mm | Paw swelling [25]: 2.57 mm | Paw swelling [26]: 2.33 mm
